Results reported in PubChem BioAssay.
Inconclusive results are not listed. Activity calls are given as the source filed them.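 How the source made its calls, unless noted: active means RAM network inhibition above 8.4% in each of two replicates, 3 SD over the compound average; inconclusive means above 8.4% inhibition in only one replicate; inactive means 8.4% inhibition or less in each replicate.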

Assays:
[1] = S. cerevisiae growth inhibition in permissive medium (OD615), pilot counter-assay for S. cerevisiae lifespan shortening project, permissive growth control (AID 705;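 active means growth inhibition above 25% in both replicates, a cutoff set 3 SD above the mean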); settings: OD615, 24 h, at 10 µM, stronger effect = higher value
Outline: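 Test system: Saccharomyces cerevisiae strain carrying genetically modified DeaD replicative-lifespan system; buffer or medium: SC raffinose/galactose permissive medium; dosing: one dose 10 µM, DMSO 0.25% final; times: 24 h exposure, 30 °C; measured by: OD at 615 nm; read-out basis: growth inhibition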

[2] = S. cerevisiae growth inhibition in restrictive medium, OD615, pilot screen, restrictive growth control, yeast lifespan reduction project (AID 706;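 active means growth inhibition above a set limit, 3 SD over mean compound inhibition, in both replicates, cut at about 43% in these data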;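 further: modified DeaD lifespan yeast strain shifted to restrictive glucose medium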); settings: OD615, 48 h, at 10 µM, stronger effect = higher value
Outline: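 material = engineered S. cerevisiae DeaD strain | buffer or medium = glucose-based CSMM-D restrictive medium | dosing = one concentration, 10 µM final, 0.25% DMSO | schedule = 4 h pre-growth plus 48 h compound exposure, 30 °C | detection = OD615 absorbance reading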

[3] = doxorubicin toxicity protection in MRP-1 cells – H69AR cells, CellTiter-Glo, duplicate, MRP-1 activator project, pilot screen (AID 807;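 active means viability increase at or above a cutoff of the median across tested compounds plus 3 SD, cut at about 8.5% in these data, passing the limit was not always enough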;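 further: compound pretreatment 18-22 h then 72 h combined with doxorubicin; 0% = doxorubicin alone and 100% = vehicle without doxorubicin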); settings: H69AR viability with doxorubicin, CellTiter-Glo luminescence; at 10 µM; stronger effect = higher value
[4] = viability of HCT116 without oncogenic beta-catenin – human colon tumor cells, pilot screen (AID 823;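 active means cell viability at or below a set limit in both duplicate runs, the limit being the all-compound median minus 4 SD, cut at about 23% in these data, passing the limit was not always enough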;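 further: 0% = wells killed by 20 µM Hyamine and 100% = untreated DMSO cell wells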); settings: HCT116 beta-catenin knockout viability, CellTiter-Glo, 60 h; at 10 µM; stronger effect = lower value
[5] = viability of PTEN-null HCT116 cells – cell-based, HCT116 clonal line, CellTiter-Glo, pilot screen (AID 824;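 active means viability at or below 27.92% in each of two runs, the all-compound median minus 4 SD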;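 further: 0% = 20 µM Hyamine control and 100% = vehicle cell control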); settings: HCT116 PTEN-deleted viability, 60 h, at 10 µM, stronger effect = lower value
[6] = RAM pathway blockade in budding yeast – dse1pr::URA3 reporter, 5-FOA selection, pilot screen (AID 869;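 active means inhibition over a set limit, the all-compound mean plus 3 SD, in both replicate runs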;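 further: 0% = DMSO wells with no growth and 100% = 10 µM 1-NA-PP1 with full growth; RAM network block rescues cells from 5-FOA so hits raise OD615 growth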); settings: S. cerevisiae dse1pr::URA3 5-FOA growth, OD615, 2 d; at 10 µM; stronger effect = higher value; strain carries analog-sensitive mutant Cbk1 kinase
[7] = RAM signaling pathway blockade in yeast – S. cerevisiae, Pdr1DBD-CYC8 efflux-inhibited sensitized strain, primary screen (AID 1298);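 further: 0% = DMSO untreated cells without growth and 100% = 10 µM 1-NA-PP1 full growth; higher means more yeast growth rescued from 5-FOA killing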; settings: S. cerevisiae cbk1-as DSE1-URA3 strain, 5-FOA growth OD615, 2 d; at 50 µM; stronger effect = higher value

CCS(=O)(=O)Nc1cc(-c2nc3cccnc3s2)ccc1C
inactive: growth inhibition [1] -6.48% | growth inhibition [2] 12.5% | viability increase [3] -3.94% | viability [4] 100% | viability [5] 82.8% | inhibition [6] 1.89% | RAM network inhibition [7] 5.32%

CC(=O)c1ccc2c3c(ccc(O)c13)CC2
inactive: growth inhibition [1] -1.21% | growth inhibition [2] 7.16% | viability increase [3] -4.04% | viability [4] 97.2% | viability [5] 88% | inhibition [6] 1.52% | RAM network inhibition [7] 5.46%

Cc1ccc(-n2ncc3c(NCCCn4ccnc4)ncnc32)c(C)c1
inactive: growth inhibition [1] -3.41% | growth inhibition [2] -7.83% | viability increase [3] -0.58% | viability [4] 88.8% | viability [5] 90.6% | inhibition [6] 1.5% | RAM network inhibition [7] 2.5%

COc1ccc2c(C)cc(=O)oc2c1C
inactive: growth inhibition [1] 2.89% | growth inhibition [2] -2.73% | viability increase [3] -2.26% | viability [4] 102% | viability [5] 94.7% | inhibition [6] 1.96% | RAM network inhibition [7] 5.35%

CCSc1nnc(NC(=O)CCn2c(=O)oc3ccccc32)s1
inactive: growth inhibition [1] -3.29% | growth inhibition [2] -6.38% | viability increase [3] -0.78% | viability [4] 102% | viability [5] 103% | inhibition [6] 0.22% | RAM network inhibition [7] 9.53%

O=C(CN1CCN(c2ncccn2)CC1)NCCC1=CCCCC1
inactive: growth inhibition [1] -8.09% | growth inhibition [2] -27.1% | viability increase [3] -2.15% | viability [4] 94% | viability [5] 93.7% | inhibition [6] 1.9% | RAM network inhibition [7] 5.02%

COCCNC(=O)c1cc2c(=O)n(C)c3ccccc3c2n1C
inactive: growth inhibition [1] -11.1% | growth inhibition [2] -7.54% | viability increase [3] -4.57% | viability [4] 84.4% | viability [5] 84.4% | inhibition [6] 2.69% | RAM network inhibition [7] 0.36%

CCOC(=O)C1=C(CS(=O)(=O)c2ccccc2)NC(=O)NC1c1ccccc1OCC (stereo not given)
inactive: growth inhibition [1] -15.1% | growth inhibition [2] -5.42% | viability increase [3] 0.13% | viability [4] 98.7% | viability [5] 101% | inhibition [6] 2.07% | RAM network inhibition [7] -0.04%

O=C(c1ccc(NC2=NC3CS(=O)(=O)CC3S2)cc1)N1CCN(C(=O)c2ccco2)CC1 (stereo not given)
inactive: growth inhibition [1] -12.1% | growth inhibition [2] -8.33% | viability increase [3] 0.69% | viability [4] 104% | viability [5] 98.3% | inhibition [6] 2.96% | RAM network inhibition [7] 4.06%

CCCCN(C)Cc1c(C)[nH]c2ccc(OCC)cc2c1=O
inactive: growth inhibition [1] -11.7% | growth inhibition [2] -20% | viability increase [3] -0.94% | viability [4] 93.6% | viability [5] 97.9% | inhibition [6] 1.4% | RAM network inhibition [7] 4.04%

COc1ccccc1N1CCN(CC(=O)c2ccc3ccn(C(C)=O)c3c2)CC1
inactive: growth inhibition [1] -3.38% | growth inhibition [2] -12.2% | viability increase [3] -5.06% | viability [4] 88.2% | viability [5] 79.8% | inhibition [6] 1.14% | RAM network inhibition [7] 3.27%

COc1cccc(-n2c(Cc3cc(=O)[nH]c(=O)[nH]3)nnc2SCC(=O)Nc2ccccc2)c1
inactive: growth inhibition [1] -5.92% | growth inhibition [2] -2.63% | viability increase [3] -0.3% | viability [4] 107% | viability [5] 97.8% | inhibition [6] 1.61% | RAM network inhibition [7] 0.67%

Cn1c(NC(=O)c2ccc(F)c(F)c2)cc(=O)n(C)c1=O
inactive: growth inhibition [1] -2.93% | growth inhibition [2] -3.23% | viability increase [3] -1.64% | viability [4] 95.7% | viability [5] 93.4% | inhibition [6] 0.925% | RAM network inhibition [7] 0.81%

CCN1CCN(c2ncnc3c2sc2nc(N4CCOCC4)c4c(c23)CCC4)CC1
inactive: growth inhibition [1] -5.5% | growth inhibition [2] -14.1% | viability increase [3] -4.51% | viability [4] 85.1% | viability [5] 86.3% | inhibition [6] 0.195% | RAM network inhibition [7] 5.27%

COCCCNC(=O)CN1C(=O)CSc2ncccc21
inactive: growth inhibition [1] -3.21% | growth inhibition [2] 3.79% | viability increase [3] 0.91% | viability [4] 105% | viability [5] 101% | inhibition [6] 2.06% | RAM network inhibition [7] 2.8%
